ChEMBL document CHEMBL4145448, “Broad activity of diphenyleneiodonium analogues against Mycobacterium tuberculosis, malaria parasites and bacterial pathogens” (Eur J Med Chem, 2018)

Tests used:
Pseudomonas aeruginosa [1] = assay: Antibacterial activity against Pseudomonas aeruginosa ATCC 27853 after 18 hrs by broth microdilution method; format: functional; settings: ATCC 27853, 18 h
Procedure, shortened: (§1)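 Broth microdilution per CLSI in cation-adjusted Mueller-Hinton broth. 100 µL inoculum (~10^6 cfu/mL in CaMHB) mixed with 100 µL CaMHB containing compound, 0 to 128 µM. Incubated 18 h at 37 °C. MIC taken as the lowest concentration with no visible growth. Polymyxin B served as positive control. Isolates were stored at -80 °C in tryptone soy broth with 20% glycerol.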

Pseudomonas aeruginosa [2] = assay: Antibacterial activity against Pseudomonas aeruginosa QLD PSA 1 after 18 hrs by broth microdilution method; format: functional; settings: QLD PSA 1, 18 h; procedure, shortened: as §1
Pseudomonas aeruginosa [3] = assay: Antibacterial activity against Pseudomonas aeruginosa isolate M146201 after 18 hrs by broth microdilution method; format: functional; settings: isolate M146201, 18 h; procedure, shortened: as §1
Acinetobacter baumannii [4] = assay: Antibacterial activity against Acinetobacter baumannii ATCC 19606 after 18 hrs by broth microdilution method; format: functional; settings: ATCC 19606 = CIP 70.34 = JCM 6841, 18 h; procedure, shortened: as §1
Acinetobacter baumannii [5] = assay: Antibacterial activity against Acinetobacter baumannii ATCC 17978 after 18 hrs by broth microdilution method; format: functional; settings: ATCC 17978, 18 h; procedure, shortened: as §1
Acinetobacter baumannii [6] = assay: Antibacterial activity against Acinetobacter baumannii ATCC 17978 col10 after 18 hrs by broth microdilution method; format: functional; settings: ATCC 17978 col10, 18 h; procedure, shortened: as §1
Klebsiella pneumoniae [7] = assay: Antibacterial activity against Klebsiella pneumoniae ATCC 13883 after 18 hrs by broth microdilution method; format: functional; settings: ATCC 13883, 18 h; procedure, shortened: as §1
Klebsiella pneumoniae [8] = assay: Antibacterial activity against Klebsiella pneumoniae isolate M320445 after 18 hrs by broth microdilution method; format: functional; settings: isolate M320445, 18 h; procedure, shortened: as §1
Klebsiella pneumoniae [9] = assay: Antibacterial activity against Klebsiella pneumoniae isolate 248-33-D after 18 hrs by broth microdilution method; format: functional; procedure, shortened: as §1
Escherichia coli [10] = assay: Antibacterial activity against Escherichia coli N2381 after 18 hrs by broth microdilution method; format: functional; settings: N2381, 18 h; procedure, shortened: as §1
Escherichia coli [11] = assay: Antibacterial activity against Escherichia coli N11281 after 18 hrs by broth microdilution method; format: functional; settings: N11281, 18 h; procedure, shortened: as §1
[12] = Selectivity index, ratio of CC50 for human HepG2 cells in presence of 1% FBS to MIC for Pseudomonas aeruginosa isolate 19147nm; format: toxicity; settings: read-out: Selectivity Index
Procedure, shortened: (§2)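 Selectivity index is CC50 (1% FBS) divided by MIC. […] They then got compound at 300 to 0.14 µM (3-fold steps) for 24 h at 37 °C, 5% CO2. Resazurin (10 µM, 2 h) was read at ex/em 560/590 in duplicate wells. For MIC, CLSI broth microdilution was run in CaMHB with ~10^6 cfu/mL inoculum and 0–128 µM compound.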

[13] = Selectivity index, ratio of CC50 for human HepG2 cells in presence of 1% FBS to MIC for Pseudomonas aeruginosa isolate 18878B klon 1; format: toxicity; settings: read-out: Selectivity Index; procedure, shortened: as §2
[14] = Selectivity index, ratio of CC50 for human HepG2 cells in presence of 1% FBS to MIC for Acinetobacter baumannii ATCC 19606 col10; format: toxicity; settings: read-out: Selectivity Index
[15] = Selectivity index, ratio of CC50 for human HepG2 cells in presence of 1% FBS to MIC for Klebsiella pneumoniae ATCC 13883; format: toxicity; settings: read-out: Selectivity Index
[16] = Selectivity index, ratio of CC50 for human HepG2 cells in presence of 1% FBS to MIC for methicillin-resistant Staphylococcus aureus ATCC 43300; format: toxicity; settings: read-out: Selectivity Index; procedure, shortened: as §2
[17] = test system: Mycobacterium tuberculosis; assay: Antimycobacterial activity against Mycobacterium tuberculosis H37Rv ATCC 25618 after 7 days by resazurin dye based assay; format: functional; settings: H37Rv ATCC 25618, 168 h
Procedure, shortened: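 H37Rv grown at 37 °C in 7H9 with 10% ADC, 0.5% glycerol and 0.02% tyloxapol. Compounds serially diluted in water, 0 to 10 µM, in triplicate. Culture adjusted to OD600 0.001 and incubated 7 days at 37 °C. Resazurin (0.05% w/v) added for 4-24 h and fluorescence read at 590 nm. MIC is the lowest concentration giving complete growth inhibition versus untreated. Rifampicin served as control.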

[18] = Cytotoxicity against human HepG2 cells after 24 hrs in presence of 1% FBS by resazurin dye based assay; format: cell-based
Procedure, shortened: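 HepG2 cells seeded at 4000/well in DMEM with 1% FBS and allowed to attach for 24 h at 37 °C, 5% CO2. Compounds added from 300 to 0.14 µM in 3-fold steps and incubated 24 h. 10 µM resazurin added for 2 h, fluorescence read at ex/em 560/590. Percent viability computed relative to untreated and negative controls, duplicate wells.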

Plasmodium falciparum [19] = assay: Growth inhibition of CQ-sensitive GFP-fused Plasmodium falciparum D10 after 90 hrs by ethidium bromide staining based flow cytometry; format: functional, organism-based; settings: D10, 90 h
Procedure, shortened: (§3)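 Parasites cultured in human O+ erythrocytes in RPMI-HEPES pH 7.4 with hypoxanthine, NaHCO3, gentamicin and 0.5% Albumax II under 1% O2/4% CO2 at 37 °C. Synchronised to rings with heparin plus sorbitol. Set up at 1% parasitaemia and 1% haematocrit with 10x compound added. Cultured 90 h to next-cycle trophozoites. Stained with 10 µg/mL ethidium bromide for 1 h, washed, parasitaemia counted by flow cytometry with GFP gating.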

Plasmodium falciparum [20] = assay: Growth inhibition of […] GFP-fused Plasmodium falciparum D10 after 90 hrs by ethidium bromide staining based flow cytometry; format: functional, organism-based; settings: D10, 90 h; procedure, shortened: as §3
[21] = Selectivity index, ratio of CC50 for human HepG2 cells in presence of 1% FBS to IC50 for drug-resistant GFP-fused Plasmodium falciparum D10; format: toxicity; settings: read-out: Ratio IC50
Plasmodium knowlesi = assay: Growth inhibition of Plasmodium knowlesi YH1 after 50 hrs by ethidium bromide staining based flow cytometry; format: functional, organism-based; settings: YH1, 50 h
Procedure, shortened: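 P. knowlesi YH1 cultured in human O+ erythrocytes in RPMI-HEPES with 0.5% Albumax II under 1% O2/4% CO2. Ring-synchronised parasites set up at 1% parasitaemia and 1% haematocrit with compound. Cultured 50 h to late trophozoites of the next cycle. Stained 1 h with 10 µg/mL ethidium bromide and parasitaemia counted by flow cytometry.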

[22] = Selectivity index, ratio of CC50 for human HepG2 cells in presence of 1% FBS to IC50 for Plasmodium knowlesi YH1; format: toxicity; settings: read-out: Ratio IC50

Compound | MIC (Pseudomonas aeruginosa [1]) [µM] | MIC (Pseudomonas aeruginosa [2]) [µM] | MIC (Pseudomonas aeruginosa [3]) [µM] | MIC (Acinetobacter baumannii [4]) [µM] | MIC (Acinetobacter baumannii [5]) [µM] | MIC (Acinetobacter baumannii [6]) [µM] | MIC (Klebsiella pneumoniae [7]) [µM] | MIC (Klebsiella pneumoniae [8]) [µM] | MIC (Klebsiella pneumoniae [9]) [µM] | MIC (Escherichia coli [10]) [µM] | MIC (Escherichia coli [11]) [µM] | selectivity ratio [12] | selectivity ratio [13] | selectivity ratio [14] | selectivity ratio [15] | selectivity ratio [16] | MIC [17] [µM] | CC50 at 24 h [18] [nM] | IC50 (Plasmodium falciparum [19]) [nM] | also measured
COc1ccc2c(c1)[I+]c1ccccc1-2 | > 70 | 70 | 70 | 18 | 18 | 2.2 | > 70 | 70 | > 70 | 35 | > 70 | 0.81 | 0.39 | 3.1 | > 0.11 | 1.6 | 0.28 | 6800 | – | –
Cc1ccc2c(c1)-c1ccccc1[I+]2 | > 73 | 36 | 36 | 18 | 9 | 1.1 | 72 | 72 | 72 | 72 | 72 | 4.2 | 4.2 | 4.2 | 0.52 | 4.2 | 0.57 | 37500 | 80 | –
c1ccc2c(c1)[I+]c1c-2ccc2ccccc12 | 8.4 | 4.2 | 8.4 | 4.2 | 1.1 | 0.52 | 8.4 | 17 | 34 | 8.4 | 17 | 0.34 | 0.34 | 0.69 | 0.09 | 0.34 | 0.52 | 720 | 120 | –
Fc1ccc2c(c1)-c1ccccc1[I+]2 | 18 | 18 | 4.5 | 4.5 | 2.2 | 0.56 | 18 | 18 | 18 | 18 | 18 | 11 | 5.3 | 5.3 | 0.67 | 2.7 | 0.29 | 11900 | 100 | –
Cc1cccc2c1-c1ccccc1[I+]2 | 18 | 4.5 | 2.3 | 2.3 | 1.1 | 0.57 | 18 | 36 | > 72 | 18 | 18 | 4.6 | 2.3 | 1.2 | 0.14 | 0.07 | 0.14 | 2600 | 70 | –
Clc1cccc2c1-c1ccccc1[I+]2 | < 0.27 | 0.54 | 0.54 | < 0.27 | < 0.27 | < 0.27 | 4.3 | 8.6 | 8.6 | 0.54 | 2.2 | < 2.4 | < 2.4 | < 2.4 | 0.15 | 0.61 | 0.28 | 660 | 50 | IC50 (Plasmodium falciparum [20]): 70 nM; selectivity ratio [21]: 8.9; IC50 (Plasmodium knowlesi): 80 nM; selectivity ratio [22]: 8.5
Fc1ccc2c(c1)[I+]c1ccccc1-2 | 8.9 | 8.9 | 2.2 | 4.5 | 1.1 | 0.56 | 36 | 36 | 36 | 18 | 18 | 11 | 5.3 | 2.6 | 0.16 | 2.6 | 0.29 | 5900 | 60 | –
COc1ccc2c(c1)-c1ccccc1[I+]2 | > 70 | 70 | 70 | 35 | 18 | 4.4 | 70 | 70 | > 70 | > 70 | > 70 | 1.2 | 0.58 | 2.3 | 0.29 | 1.5 | 1.1 | 20200 | 100 | –
N#Cc1ccc2c(c1)[I+]c1ccccc1-2 | 35 | 8.8 | 18 | 18 | 4.4 | 2.2 | 18 | 35 | > 71 | 71 | 71 | 1.5 | 0.75 | 1.5 | 0.19 | 0.75 | 0.29 | 3300 | 50 | –
COc1cccc2c1-c1ccccc1[I+]2 | > 70 | > 70 | > 70 | 35 | 35 | 35 | > 70 | 70 | > 70 | 70 | > 70 | 0.55 | 0.55 | 2.2 | > 0.55 | 1.1 | 4.4 | 38300 | 170 | –
Clc1ccc2c(c1)[I+]c1ccccc1-2 | 8.7 | 2.2 | 2.2 | 2.2 | 0.54 | < 0.27 | 8.7 | 8.7 | 17 | 8.7 | 4.3 | 2 | 2 | 1 | 0.13 | 0.51 | 0.28 | 1100 | 70 | –
Clc1ccc2c(c1)-c1ccccc1[I+]2 | 8.7 | 8.7 | 4.3 | 4.3 | 2.2 | 0.5 | 8.7 | 35 | 17 | 17 | 17 | 3.7 | 7.5 | 7.5 | 1.9 | 7.5 | 0.54 | 16100 | 80 | –
